# Data taken from ChEMBL document CHEMBL1142303, “Imidazo[2,1-b]thiazole system: a scaffold endowing dihydropyridines with selective cardiodepressant activity” (J Med Chem, 2008).
# Calls of active or inactive are those of the source. The rule behind the calls is not given here.
# Key:
# Heart [1] = experiment: Cardiovascular activity in perfused guinea pig heart assessed as change in coronary perfusion pressure at 1 uM by ECG; type: functional, Cavia porcellus
# Procedure, shortened: (§1)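 Guinea-pig heart: values are % change from basal. Parameters are +(dP/dt)max, heart rate, coronary perfusion pressure, PR and QT intervals. Highest concentration tested 10 µM.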
# Cavia porcellus [2] = species: Cavia porcellus; experiment: Activity at L type calcium channel in K+ depolarized guinea pig aortic strip assessed as inhibition of calcium induced contraction at 1 uM; type: tissue-based; set-up: scale not given: the % may be the effect or the level left; conditions: Aorta
# Procedure, shortened: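 Guinea-pig aortic strips depolarized with K+ (80 mM); % inhibition of Ca2+-induced contraction vs control. Drugs added cumulatively, compared with control at each concentration (Student's t-test, P<0.05). Mean ± S.E.M.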
# Heart [3] = experiment: Cardiovascular activity in perfused guinea pig heart assessed as change in maximal rate of rise in left ventricular pressure at 10 nM by ECG; type: functional, Cavia porcellus; procedure, shortened: as §1
# [4] = (§2) Displacement of (+)-[5-methyl-3H][…] from L type calcium channel Cav1.2b in rabbit expressed in HEK293 cells; type: cell-based, Oryctolagus cuniculus
# Procedure, shortened: (§3)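 Intact HEK-293 cells transfected with rabbit Cav1.2a (α1C-a) or Cav1.2b (α1C-b) plasmid, labelled with (+)-[5-methyl-3H]PN200-110. Nonspecific binding about 10–20% of total. IC50 is mean ± S.E.M. of three independent experiments.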
# Cavia porcellus [5] = species: Cavia porcellus; experiment: Chronotropic activity at L type calcium channel in guinea pig right atrium assessed as decrease in spontaneous beating at 0.1 uM relative to control; type: tissue-based; set-up: scale not given: the % may be the effect or the level left; conditions: Cardiac atrium
# Procedure, shortened: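 Spontaneously beating guinea-pig right atrium: % decrease in rate vs control. Drugs added cumulatively at increasing concentrations, compared with control at each concentration (Student's t-test, P<0.05). Mean ± S.E.M.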
# Cavia porcellus [6] = species: Cavia porcellus; experiment: Inotropic activity at L type calcium channel in guinea pig left atrium assessed as decrease in tension at 10 uM relative to control; type: tissue-based; set-up: scale not given: the % may be the effect or the level left; conditions: Cardiac atrium
# [7] = Displacement of (+)-[5-methyl-3H][…] from L type calcium channel in guinea pig heart ventricles; set-up: species or system Cavia porcellus
# Procedure, shortened: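 Guinea-pig ventricular membranes incubated with 0.5 nM (+)-[5-methyl-3H]PN200-110 and test compounds at 0.1–50 µM in a competitive radioligand assay. Ki and IC50 reported as mean ± S.E.M. Student's t-test, significance P < 0.001.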
# Heart [8] = experiment: Cardiovascular activity in perfused guinea pig heart assessed as change in ventricular repolarization time at 10 nM by ECG; type: functional, Cavia porcellus; procedure, shortened: as §1
# Heart [9] = experiment: Cardiovascular activity in perfused guinea pig heart assessed as change in heart rate at 10 nM by ECG; type: functional, Cavia porcellus; procedure, shortened: as §1
# Cavia porcellus [10] = species: Cavia porcellus; experiment: Activity at L type calcium channel in K+ depolarized guinea pig longitudinal smooth muscle assessed as inhibition of calcium induced contraction at 5 nM; set-up: scale not given: the % may be the effect or the level left
# Cavia porcellus [11] = species: Cavia porcellus; experiment: Chronotropic activity at L type calcium channel in guinea pig right atrium assessed as decrease in spontaneous beating; type: tissue-based; conditions: Cardiac atrium
# Procedure, shortened: (§4)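 Guinea-pig atria: left atrium driven at 1 Hz for inotropy, spontaneously beating right atrium for chronotropy. Increasing cumulative doses, readout is percent decrease. EC50 (inotropic) and EC30 (chronotropic) by Litchfield–Wilcoxon probit analysis on log concentration–response curves, n = 6–7. Not calculated when the maximum effect was below 50%.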
# Heart [12] = experiment: Cardiovascular activity in perfused guinea pig heart assessed as change in atrioventricular conduction time at 1 uM by ECG; type: functional, Cavia porcellus
# [13] = Inotropic activity at L type calcium channel in guinea pig left atrium assessed as decrease in tension; type: tissue-based; conditions: Cavia porcellus, Cardiac atrium; procedure, shortened: as §4
# [14] = (§5) Displacement of (+)-[5-methyl-3H][…] from L type calcium channel Cav1.2a in rabbit expressed in HEK293 cells; type: cell-based, Oryctolagus cuniculus; procedure, shortened: as §3
# Cavia porcellus [15] = species: Cavia porcellus; experiment: Inotropic activity at L type calcium channel in guinea pig left atrium assessed as decrease in tension at 1 uM relative to control; type: tissue-based; set-up: scale not given: the % may be the effect or the level left; conditions: Cardiac atrium
# [16] = Activity at L type calcium channel in K+ depolarized guinea pig longitudinal smooth muscle assessed as inhibition of calcium induced contraction; set-up: species or system Cavia porcellus
# Cavia porcellus [17] = species: Cavia porcellus; experiment: Chronotropic activity at L type calcium channel in guinea pig right atrium assessed as decrease in spontaneous beating at 10 uM relative to control; type: tissue-based; set-up: scale not given: the % may be the effect or the level left; conditions: Cardiac atrium
# Heart [18] = experiment: Cardiovascular activity in perfused guinea pig heart assessed as change in coronary perfusion pressure at 10 uM by ECG; type: functional, Cavia porcellus
# Procedure, shortened: (§6)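 Perfused guinea-pig heart. Percentage change from basal value at the highest concentration tested, 10 µM. Parameters: +(dP/dt)max, heart rate, coronary perfusion pressure, PR interval and QT interval from ECG.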
# Cavia porcellus [19] = species: Cavia porcellus; experiment: Activity at L type calcium channel in K+ depolarized guinea pig aortic strip assessed as inhibition of calcium induced contraction at 50 uM; type: tissue-based; set-up: scale not given: the % may be the effect or the level left; conditions: Aorta
# Procedure, shortened: (§7)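 Guinea-pig aortic strips depolarized with 80 mM K+. Drugs added cumulatively. Readout is percent inhibition of calcium-induced contraction, n = 5–6. Control versus treated values tested at each concentration by Student's t-test, P < 0.05.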
# Heart [20] = experiment: Cardiovascular activity in perfused guinea pig heart assessed as change in atrioventricular conduction time at 10 uM by ECG; type: functional, Cavia porcellus; procedure, shortened: as §6
# Heart [21] = experiment: Cardiovascular activity in perfused guinea pig heart assessed as change in maximal rate of rise in left ventricular pressure at 10 uM by ECG; type: functional, Cavia porcellus; procedure, shortened: as §6
# Heart [22] = experiment: Cardiovascular activity in perfused guinea pig heart assessed as change in ventricular repolarization time at 10 uM by ECG; type: functional, Cavia porcellus; procedure, shortened: as §6
# Cavia porcellus [23] = species: Cavia porcellus; experiment: Activity at L type calcium channel in K+ depolarized guinea pig longitudinal smooth muscle assessed as inhibition of calcium induced contraction at 10 uM; set-up: scale not given: the % may be the effect or the level left
# Heart [24] = experiment: Cardiovascular activity in perfused guinea pig heart assessed as change in heart rate at 10 uM by ECG; type: functional, Cavia porcellus; procedure, shortened: as §6
# Cavia porcellus [25] = species: Cavia porcellus; experiment: Activity at L type calcium channel in K+ depolarized guinea pig aortic strip assessed as inhibition of calcium induced contraction at 5 uM; type: tissue-based; set-up: scale not given: the % may be the effect or the level left; conditions: Aorta; procedure, shortened: as §7
# Cavia porcellus [26] = species: Cavia porcellus; experiment: Chronotropic activity at L type calcium channel in guinea pig right atrium assessed as decrease in spontaneous beating at 1 uM relative to control; type: tissue-based; set-up: scale not given: the % may be the effect or the level left; conditions: Cardiac atrium
# HEK293 [27] = experiment: as §2; type: cell-based; conditions: Oryctolagus cuniculus; procedure, shortened: as §3
# HEK293 [28] = experiment: as §5; type: cell-based; conditions: Oryctolagus cuniculus; procedure, shortened: as §3
structure (smiles),measurement,setting,value
COC(=O)C1=C(C)NC(C)=C(C(=O)OC)C1c1ccccc1[N+](=O)[O-] [NIFEDIPINE],Activity,Heart [1],-36%
same,Activity,Cavia porcellus [2],82%
same,Activity,Heart [3],-96%
same,IC50,[4],3.6 nM
same,Activity,Cavia porcellus [5],85%
same,Activity,Cavia porcellus [6],97%
same,Log Ki,[7],-8.83
same,Activity,Heart [8],37%
same,Activity,Heart [9],-60%
same,Activity,Cavia porcellus [10],70%
same,EC30,Cavia porcellus [11],25 nM
same,Activity,Heart [12],66%
same,EC50,[13],260 nM
same,IC50,[14],45 nM
COC(=O)C1=C(C)NC(C)=C(C(=O)OC)C1c1c(Cl)nc2sc(C)cn12,Activity,Cavia porcellus [15],63%
same,IC50,[16],2060 nM
same,Activity,Cavia porcellus [17],22%
same,Activity,Heart [18],14%
same,Activity,Cavia porcellus [19],19%
same,Activity,Heart [20],61%
same,Activity,Heart [21],-35%
same,Log Ki,[7],< -5
same,Activity,Heart [22],-16%
same,Activity,Cavia porcellus [23],93%
same,EC50,[13],56 nM
same,Activity,Heart [24],6%
COC(=O)C1=C(C)NC(C)=C(C(=O)OC)C1c1c(C(F)(F)F)nc2sccn12,Activity,Cavia porcellus [25],34%
same,Activity,Cavia porcellus [26],54%
same,Activity,HEK293 [27],inactive
same,Activity,Cavia porcellus [6],90%
same,Log Ki,[7],-5.35
same,EC30,Cavia porcellus [11],570 nM
same,EC50,[13],71 nM
same,Activity,HEK293 [28],inactive
